# Measured values taken from ChEMBL document CHEMBL1156652, “Antiurolithic effect of lupeol and lupeol linoleate in experimental hyperoxaluria” (J Nat Prod, 2008).
# Active and inactive are the calls of the source.
# Tests used:
# [1] = tested on: Rattus norvegicus; assay: Effect on superoxide dismutase activity in kidney of Wistar rat assessed per mg of protein at 50 mg/kg/day, po for 28 days; format: functional
# How it was run: (§1)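 Normal male Wistar rats, no ethylene glycol, dosed orally at 50 mg/kg body wt/day for 28 days. Kidney homogenate, 10% in 0.01 M Tris-HCl pH 7.4. SOD unit defined as 50% inhibition of pyrogallol autoxidation; CAT as µmol H2O2 utilized/min. GSH, vitamins C and E as µg/mg protein. Protein by Lowry. Mean ± SEM, 6 rats/group.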
# [2] = tested on: Rattus norvegicus; assay: Increase in catalase activity in kidney of ethylene glycol-induced hyperoxaluria Wistar rat model assessed per mg of protein at 50 mg/kg/day, po for 28 days; format: functional
# How it was run: (§2)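 Ethylene glycol-hyperoxaluric male Wistar rats (0.75% in drinking water, 28 days), co-dosed orally at 50 mg/kg body wt/day. Kidney homogenate, 10% in 0.01 M Tris-HCl pH 7.4. SOD unit defined as 50% inhibition of pyrogallol autoxidation; CAT as µmol H2O2 utilized/min. GSH, vitamins C and E as µg/mg protein. Mean ± SEM, 6 rats/group.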
# [3] = tested on: Rattus norvegicus; assay: Effect on catalase activity in kidney of Wistar rat assessed per mg of protein at 50 mg/kg/day, po for 28 days; format: functional; how it was run: as §1
# [4] = tested on: Rattus norvegicus; assay: Increase in glutathione peroxidase activity in kidney of ethylene glycol-induced hyperoxaluria Wistar rat model assessed per mg of protein at 50 mg/kg/day, po for 28 days; format: functional; how it was run: as §2
# [5] = tested on: Rattus norvegicus; assay: Effect on glutathione peroxidase activity in kidney of Wistar rat assessed per mg of protein at 50 mg/kg/day, po for 28 days; format: functional; how it was run: as §1
# [6] = tested on: Rattus norvegicus; assay: Increase in glutathione level in kidney of ethylene glycol-induced hyperoxaluria Wistar rat model assessed per mg of protein at 50 mg/kg/day, po for 28 days; format: functional; how it was run: as §2
# [7] = tested on: Rattus norvegicus; assay: Effect on glutathione level in kidney of Wistar rat assessed per mg of protein at 50 mg/kg/day, po for 28 days; format: functional; how it was run: as §1
# [8] = tested on: Rattus norvegicus; assay: Increase in vitamin C level in kidney of ethylene glycol-induced hyperoxaluria Wistar rat model assessed per mg of protein at 50 mg/kg/day, po for 28 days; format: functional; how it was run: as §2
# [9] = tested on: Rattus norvegicus; assay: Effect on vitamin C level in kidney of Wistar rat assessed per mg of protein at 50 mg/kg/day, po for 28 days; format: functional; how it was run: as §1
# [10] = tested on: Rattus norvegicus; assay: Increase in vitamin E level in kidney of ethylene glycol-induced hyperoxaluria Wistar rat model assessed per mg of protein at 50 mg/kg/day, po for 28 days; format: functional; how it was run: as §2
# [11] = tested on: Rattus norvegicus; assay: Effect on vitamin E level in kidney of Wistar rat assessed per mg of protein at 50 mg/kg/day, po for 28 days; format: functional; how it was run: as §1
# [12] = tested on: Rattus norvegicus; assay: Reduction in ascorbate-induced lipid peroxidation levels in kidney of ethylene glycol-induced hyperoxaluria Wistar rat model assessed as malondialdehyde release per mg of protein at 50 mg/kg/day, po for 28 days; format: functional
# How it was run: (§3)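 Male Wistar rats given 0.75% ethylene glycol in drinking water for 28 days, with drug orally at 50 mg/kg body wt/day throughout. Kidney homogenized 10% in ice-cold 0.01 M Tris-HCl, pH 7.4. Lipid peroxidation read as malondialdehyde released, with 10 mM ferrous sulfate or 0.2 mM ascorbate as inducer. Mean ± SEM, 6 rats/group.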
# [13] = tested on: Rattus norvegicus; assay: Effect on ascorbate-induced lipid peroxidation levels in kidney of Wistar rat assessed as malondialdehyde release per mg of protein at 50 mg/kg/day, po for 28 days; format: functional
# How it was run: (§4)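 Normal male Wistar rats (120 ± 20 g), no ethylene glycol, given drug orally at 50 mg/kg body wt/day for 28 days. Kidney homogenized 10% in ice-cold 0.01 M Tris-HCl, pH 7.4. Lipid peroxidation read as malondialdehyde released, with 10 mM ferrous sulfate or 0.2 mM ascorbate as inducer. Mean ± SEM, 6 rats/group.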
# [14] = tested on: Rattus norvegicus; assay: Reduction in ferrous sulfate-induced lipid peroxidation levels in kidney of ethylene glycol-induced hyperoxaluria Wistar rat model assessed as malondialdehyde release per mg of protein at 50 mg/kg/day, po for 28 days; format: functional; how it was run: as §3
# [15] = tested on: Rattus norvegicus; assay: Effect on ferrous sulfate-induced lipid peroxidation levels in kidney of Wistar rat assessed as malondialdehyde release per mg of protein at 50 mg/kg/day, po for 28 days; format: functional; how it was run: as §4
# [16] = tested on: Rattus norvegicus; assay: Protective effect in kidney of ethylene glycol-induced hyperoxaluria Wistar rat model assessed as normal glomerulus/tubule at 50 mg/kg/day, po for 28 days; format: functional, organism-based
# How it was run: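 Hyperoxaluria induced with 0.75% ethylene glycol in drinking water for 28 days, with concurrent oral dosing at 50 mg/kg body wt/day. Kidney portions fixed in 10% formalin, stained with hematoxylin and eosin, and examined by light microscopy for glomeruli, tubules, crystal deposits and infiltration.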
# [17] = tested on: Rattus norvegicus; assay: Nephrotoxicity in Wistar rat at 50 mg/kg/day, po for 28 days; format: toxicity, organism-based; design: route oral; conditions: in vivo, 672 h
# How it was run: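 Male Wistar rats (120 ± 20 g), six per group, dosed orally once daily for 28 days, alone or alongside 0.75% ethylene glycol in drinking water to induce hyperoxaluria. After decapitation, kidneys were homogenized (10%) in ice-cold 0.01 M Tris-HCl pH 7.4 for ALP and γ-GT assays, or formalin-fixed, H&E-stained and examined by light microscopy. Data reported as mean ± SEM.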
# [18] = tested on: Rattus norvegicus; assay: Renoprotective effect in ethylene glycol-hyperoxaluria Wistar rat model assessed as increase in renal alkaline phosphatase activity per mg of protein at 50 mg/kg/day, po for 28 days; format: functional
# How it was run: (§5)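 Ethylene glycol given at 0.75% in drinking water for 28 days to male Wistar rats, with concurrent oral dosing at 50 mg/kg body wt/day. Kidney homogenate in 0.01 M Tris-HCl pH 7.4. ALP read as phenol liberated from disodium phenyl phosphate, Folin colour at alkaline pH; γ-GT as p-nitroaniline liberated/min/mg protein. Mean ± SEM, 6 rats/group.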
# [19] = tested on: Rattus norvegicus; assay: Effect on renal alkaline phosphatase activity in Wistar rat assessed per mg of protein at 50 mg/kg/day, po for 28 days; format: functional
# How it was run: (§6)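 Normal male Wistar rats, no ethylene glycol, dosed orally at 50 mg/kg body wt/day for 28 days. Kidney homogenate in 0.01 M Tris-HCl pH 7.4. ALP read as phenol liberated from disodium phenyl phosphate, Folin colour at alkaline pH; γ-GT as p-nitroaniline liberated/min/mg protein. Mean ± SEM, 6 rats/group.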
# [20] = tested on: Rattus norvegicus; assay: Renoprotective effect in ethylene glycol-hyperoxaluria Wistar rat model assessed as increase in renal gamma glutamyl transferase activity mg of protein at 50 mg/kg/day, po for 28 days; format: functional; how it was run: as §5
# [21] = tested on: Rattus norvegicus; assay: Effect on renal gamma glutamyl transferase activity in Wistar rat assessed mg of protein at 50 mg/kg/day, po for 28 days; format: functional; how it was run: as §6
# [22] = tested on: Rattus norvegicus; assay: Reduction of lactate dehydrogenase activity in liver of ethylene glycol-induced hyperoxaluria Wistar rat model assessed per mg of protein at 50 mg/kg/day, po for 28 days; format: functional
# How it was run: (§7)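 Hyperoxaluria produced with 0.75% ethylene glycol in drinking water for 28 days, with concurrent oral dosing at 50 mg/kg body wt/day. Liver and kidney homogenized 10% in ice-cold 0.01 M Tris-HCl pH 7.4. LDH assayed with glyoxylate as substrate; GAO and XO by published methods. Mean ± SEM, 6 rats/group.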
# [23] = tested on: Rattus norvegicus; assay: Effect on lactate dehydrogenase activity in liver of Wistar rat assessed per mg of protein at 50 mg/kg/day, po for 28 days; format: functional
# How it was run: (§8)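 Normal male Wistar rats, no ethylene glycol, given oral dosing at 50 mg/kg body wt/day for 28 days. Liver and kidney homogenized 10% in ice-cold 0.01 M Tris-HCl pH 7.4. LDH assayed with glyoxylate as substrate; GAO and XO by published methods. Mean ± SEM, 6 rats/group.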
# [24] = tested on: Rattus norvegicus; assay: Reduction of xanthine oxidase activity in liver of ethylene glycol-induced hyperoxaluria Wistar rat model assessed per mg of protein at 50 mg/kg/day, po for 28 days; format: functional; how it was run: as §7
# [25] = tested on: Rattus norvegicus; assay: Effect on xanthine oxidase activity in liver of Wistar rat assessed per mg of protein at 50 mg/kg/day, po for 28 days; format: functional; how it was run: as §8
# [26] = tested on: Rattus norvegicus; assay: Reduction of glycolic acid oxidase activity in liver of ethylene glycol-induced hyperoxaluria Wistar rat model assessed per mg of protein at 50 mg/kg/day, po for 28 days; format: functional; how it was run: as §7
# [27] = tested on: Rattus norvegicus; assay: Effect on glycolic acid oxidase activity in liver of Wistar rat assessed per mg of protein at 50 mg/kg/day, po for 28 days; format: functional; how it was run: as §8
# [28] = tested on: Rattus norvegicus; assay: Reduction of lactate dehydrogenase activity in kidney of ethylene glycol-induced hyperoxaluria Wistar rat model assessed per mg of protein at 50 mg/kg/day, po for 28 days; format: functional; how it was run: as §7
# [29] = tested on: Rattus norvegicus; assay: Effect on lactate dehydrogenase activity in kidney of Wistar rat assessed per mg of protein at 50 mg/kg/day, po for 28 days; format: functional; how it was run: as §8
# [30] = tested on: Rattus norvegicus; assay: Reduction of xanthine oxidase activity in kidney of ethylene glycol-induced hyperoxaluria Wistar rat model assessed per mg of protein at 50 mg/kg/day, po for 28 days; format: functional; how it was run: as §7
# [31] = tested on: Rattus norvegicus; assay: Effect on xanthine oxidase activity in kidney of Wistar rat assessed per mg of protein at 50 mg/kg/day, po for 28 days; format: functional; how it was run: as §8
# [32] = tested on: Rattus norvegicus; assay: Increase in superoxide dismutase activity in kidney of ethylene glycol-induced hyperoxaluria Wistar rat model assessed per mg of protein at 50 mg/kg/day, po for 28 days; format: functional; how it was run: as §2
Structure (SMILES),Activity [1],Activity [2],Activity [3],Activity [4],Activity [5],Activity [6],Activity [7],Activity [8],Activity [9],Activity [10],Activity [11],Activity [12],Activity [13],Activity [14],Activity [15],Activity [16],Activity [17],Activity [18],Activity [19],Activity [20],other results
C=C(C)[C@@H]1CC[C@]2(C)CC[C@]3(C)C(CC[C@@H]4[C@@]5(C)CC[C@H](OC(=O)CCCCCCC/C=C/C/C=C/CCCCC)C(C)(C)[C@@H]5CC[C@]43C)[C@@H]12 (some centres undefined) [LUPEOL LINOLEATE],5,155.3 µmol/min,164.9 µmol/min,8.01 µg/min,8.32 µg/min,4.59 µg,4.76 µg,1.74 µg,1.89 µg,0.97 µg,1.06 µg,4.95 nmol,4.45 nmol,13.38 nmol,12.2 nmol,Active,Non-toxic,1.65 µmol/min,1.68 µmol/min,8.62 nmol/min,Activity [21]: 8.79 nmol/min; Activity [22]: 2.39; Activity [23]: 2.33; Activity [24]: 1.39; Activity [25]: 1.28; Activity [26]: 3.12 nmol; Activity [27]: 2.75 nmol; Activity [28]: 2.26; Activity [29]: 2.01; Activity [30]: 0.97; Activity [31]: 0.9; Activity [32]: 4.82
C=C(C)[C@@H]1CC[C@]2(C)CC[C@]3(C)[C@H](CC[C@@H]4[C@@]5(C)CC[C@H](O)C(C)(C)[C@@H]5CC[C@]43C)[C@@H]12 [LUPEOL],5.04,141.6 µmol/min,164.2 µmol/min,7.11 µg/min,8.31 µg/min,4.27 µg,4.75 µg,1.6 µg,1.86 µg,0.91 µg,1.04 µg,5.11 nmol,4.5 nmol,15.11 nmol,12.14 nmol,Active,Non-toxic,1.53 µmol/min,1.72 µmol/min,8.28 nmol/min,Activity [21]: 8.73 nmol/min; Activity [22]: 2.42; Activity [23]: 2.35; Activity [24]: 1.54; Activity [25]: 1.31; Activity [26]: 3.61 nmol; Activity [27]: 2.77 nmol; Activity [28]: 2.41; Activity [29]: 2.05; Activity [30]: 1.09; Activity [31]: 0.93; Activity [32]: 4.67
